# Paper PMC2192647 (The Journal of Cell Biology, 2000)
# Entries after “also recorded” stand apart in the source; their conditions may differ. Where two headings read alike, the source gives them in different places.
# T1: MMP-1 (Homo sapiens, UniProt P03956)
# T1 sequence (P03956 100-469): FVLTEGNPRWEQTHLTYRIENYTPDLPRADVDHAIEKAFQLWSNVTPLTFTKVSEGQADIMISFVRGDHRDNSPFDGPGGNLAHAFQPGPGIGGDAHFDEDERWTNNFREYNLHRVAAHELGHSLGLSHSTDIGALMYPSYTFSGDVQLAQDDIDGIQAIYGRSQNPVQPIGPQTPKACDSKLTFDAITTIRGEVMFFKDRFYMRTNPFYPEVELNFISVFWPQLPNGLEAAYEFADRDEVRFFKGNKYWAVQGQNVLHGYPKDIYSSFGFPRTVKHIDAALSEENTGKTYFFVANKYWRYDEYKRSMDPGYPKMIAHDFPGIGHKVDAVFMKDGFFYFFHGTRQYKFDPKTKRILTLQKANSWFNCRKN
# Tests used:
# EGFR = test: Wound-induced EGFR tyrosine phosphorylation in cultured keratinocytes; assay type: cell-based, human; settings: wounded keratinocytes
# Outline: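 Keratinocytes grown 72 h on collagen-coated 10-cm dishes (5 × 10^5/dish). Starved 2 h in BHE-free medium ± test compound (1 μM), cycloheximide (50 μM) or HB-EGF neutralizing antibody No. 197 (10 μg/ml). Tip-scrape wounded, incubated set times at 37°C. Lysates in Triton/vanadate buffer; EGFR immunoprecipitated overnight at 4°C with protein A-Sepharose. Run on 6% SDS-PAGE, PVDF-blotted, probed, ABC/ECL detection.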
# [1] = system: plasminogen-deficient mice; settings: plasminogen-deficient mice ref Lund et al. 1999; cited from earlier work
# AP-tag AR [2] = test: TPA-inducible shedding of AP-tag AR in CHO transfectants; assay type: cell-based, human; settings: 60 nM TPA
# AP-tag TGF-α [3] = test: TPA-inducible shedding of AP-tag TGF-α in CHO transfectants; assay type: cell-based, human; settings: 60 nM TPA; for Percent inhibition at 1 μM TGF-α: 1 μM inhibitor, CHO transfectants
# AP-tag HB-EGF [4] = test: TPA-inducible shedding of AP-tag HB-EGF in CHO transfectants; assay type: cell-based, human; settings: 60 nM TPA
# Human keratinocytes [5] = test: Keratinocyte migration after wounding; assay type: cell-based; settings: for Block of migration relative to the control: 10 μM, Fig. 6 b; for Keratinocyte migration into wound area: 3 d, antibody No. 425 10 μg/ml, AG1478 30 nM, OSU8-1 1 μM
# Outline: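 Human keratinocytes grown on type I collagen-coated dishes or 6-well plates. At subconfluency, switched to BHE-free medium and scraped with a wide silicone rubber scraper. Washed once to remove floating cells, then re-fed BHE-free medium with or without test compound, antibody No. 425 (10 μg/ml), AG1478 (30 nM), or test compound plus HB-EGF (20 ng/ml). Cultured 3 d at 37°C.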
# MMP-9 = MMP-9 (Homo sapiens, UniProt P14780); test: MMP-9 inhibition; assay type: biochemical; settings: read-out: IC50 MMP-9
# MMP-3 = MMP-3 (Homo sapiens, UniProt P08254); test: MMP-3 inhibition; assay type: biochemical; settings: read-out: IC50 MMP-3
# MMP-1 = biological target: T1, MMP-1; test: MMP-1 inhibition; assay type: biochemical
# Human keratinocytes [6] = test: Keratinocyte growth; assay type: cell-based; settings: 3 d
# Outline: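 Human keratinocytes kept in supplemented MCDB153. Seeded at 10^5 cells/well in 6-well plates and grown 3 d with or without test compound (1 μM), EGFR neutralizing antibody No. 425 (10 μg/ml) or AG1478 (30 nM). Values are averages of triplicate experiments.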
# AP-tag TGF-α [7] = test: Wound-induced shedding of AP-tag TGF-α in HaCat transfectants; assay type: cell-based, human; settings: 1 μM, 60 min after wounding
# keratinocytes [8] = test: Juxtacrine growth factor assay; assay type: cell-based, human; settings: 1 μM, Fig. 7 a
# Outline: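 Keratinocytes plated at 10^5 cells/well and grown 12 h. Soluble HB-EGF/AR stripped by washing in medium containing 2 M NaCl. Cells fixed in 5% buffered formalin for 5 min, then washed in RPMI 1640/10% FCS. EP170.7 cells (10^5/well) added with [3H]thymidine for 6 h. Thymidine incorporation into EP170.7 DNA measured. Averages of triplicate experiments.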
# [9] = system: wild-type HB-EGF, TGF-α, and AR; test: TPA-inducible shedding of wild-type ligands in CHO transfectants; assay type: cell-based, human; settings: 10 μM, Fig. 2 b
# Outline: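 CHO cells stably expressing untagged HB-EGF, AR or TGF-α, seeded at 2 × 10^5/6-cm dish, grown 24 h in Ham's F12/10% FCS. Surface-biotinylated with 0.1 mg/ml sulfo-NHS-biotin, 15 min on ice. Preincubated ±10 μM test compound for 10 min, then 30 min at 37°C with TPA plus compound. Ligands immunoprecipitated with specific antibodies and protein A; SDS-PAGE/Western blot, avidin-HRP/ECL detection.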
# AP-tag AR [10] = test: Wound-induced shedding of AP-tag AR in HaCat transfectants; assay type: cell-based, human; settings: 1 μM, 60 min after wounding
# EGFR ligands = test: Release of soluble EGFR ligands from wounded keratinocytes; assay type: cell-based, human; settings: 1 μM
# Outline: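 Subconfluent keratinocytes in BHE-free medium tip-scraped in cross-stripes 5 mm apart, washed, then re-fed with or without test compound. Conditioned media collected at several times (37°C). Media added to EP170.7 cells (2 × 10^4/well) for 36 h, then [3H]thymidine (1 μCi/well) for 6 h; DNA incorporation measured. HB-EGF neutralised by preincubating with antibody No. 197 (10 μg/ml final). Four independent experiments.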
# keratinocytes [11] = test: Keratinocyte migration assay in a Boyden chamber; assay type: cell-based, human
# Outline: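 Keratinocytes grown 72 h on collagen-coated dishes, detached with trypsin-EDTA for ≤1 min, resuspended at 10^5 cells/ml. Samples placed in bottom wells of a 48-well Boyden chamber: recombinant HB-EGF, or serially diluted 48-h wounded-culture conditioned medium, with test compound added top or bottom. Collagen-coated 8-μm polycarbonate membrane; 50 μl cells per top well. Ran 4 h at 37°C. Migrated cells fixed, hematoxylin-stained, counted microscopically.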
# AP-tag HB-EGF [12] = test: Wound-induced shedding of AP-tag HB-EGF in HaCat transfectants; assay type: cell-based, human; settings: 1 μM, 60 min after wounding
# BALB/c mice = test: In vivo wound assay, full-thickness wounds in mice; settings: HB-EGF 5 μg/ml in addition to 10 mM OSU8-1, day 6
# Outline: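 Female BALB/c mice, 8 wk old, housed singly, anaesthetised with diethylether. Two 6-mm full-thickness punch wounds on the back, left open. Each wound received 500 μl daily for 5 d. One side got vehicle (1.5% carboxymethylcellulose in sterile PBS). The other got 10 mM test compound (n = 10) or test compound plus 5 μg/ml HB-EGF (n = 5). Wounds excised day 6, formalin-fixed, sectioned anterior-posterior, anti-cytokeratin stained.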
# MMP-3, sequence (P08254 100-477, species assumed): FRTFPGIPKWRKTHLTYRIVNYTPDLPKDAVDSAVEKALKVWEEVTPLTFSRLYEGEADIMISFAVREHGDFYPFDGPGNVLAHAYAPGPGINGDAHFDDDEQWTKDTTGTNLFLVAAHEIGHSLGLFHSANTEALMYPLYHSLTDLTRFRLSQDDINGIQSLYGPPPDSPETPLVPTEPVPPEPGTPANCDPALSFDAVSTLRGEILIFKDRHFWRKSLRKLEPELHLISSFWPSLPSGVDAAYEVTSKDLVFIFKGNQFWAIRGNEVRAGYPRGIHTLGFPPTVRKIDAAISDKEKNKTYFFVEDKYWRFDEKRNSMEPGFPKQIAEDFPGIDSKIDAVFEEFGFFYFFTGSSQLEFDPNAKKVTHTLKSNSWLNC
# MMP-9, sequence (P14780 94-707, species assumed): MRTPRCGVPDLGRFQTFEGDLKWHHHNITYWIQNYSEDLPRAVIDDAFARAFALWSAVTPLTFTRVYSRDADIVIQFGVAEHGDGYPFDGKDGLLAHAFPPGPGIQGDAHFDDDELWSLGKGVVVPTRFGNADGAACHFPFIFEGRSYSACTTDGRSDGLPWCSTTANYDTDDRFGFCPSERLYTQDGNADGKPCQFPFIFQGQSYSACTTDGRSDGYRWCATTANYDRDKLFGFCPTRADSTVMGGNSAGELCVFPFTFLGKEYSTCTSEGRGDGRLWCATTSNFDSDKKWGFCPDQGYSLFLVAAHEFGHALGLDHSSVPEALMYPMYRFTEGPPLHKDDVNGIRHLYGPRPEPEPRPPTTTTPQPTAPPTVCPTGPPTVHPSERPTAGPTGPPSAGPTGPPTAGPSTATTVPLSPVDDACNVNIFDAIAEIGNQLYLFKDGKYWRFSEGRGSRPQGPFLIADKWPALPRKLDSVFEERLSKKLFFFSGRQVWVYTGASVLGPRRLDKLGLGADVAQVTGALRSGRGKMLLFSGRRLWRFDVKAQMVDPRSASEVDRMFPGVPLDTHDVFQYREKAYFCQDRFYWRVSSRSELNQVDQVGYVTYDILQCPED
molecule,measurement,setting,value
"C[C@@H]1C[C@@H]([C@H](O)CC2CC(=O)NC(=O)C2)C(=O)[C@@H](C)C1 [Cycloheximide, cycloheximide]",EGFR activation induced by wounding,EGFR; 50 μM,failed to abrogate; also recorded: did not abrogate
CNC(=O)[C@H](Cc1c[nH]c2ccccc12)NC(=O)[C@@H](CC(=O)NO)CC(C)C [galardin],Wound healing,[1],completely arrested
"CCCCCCCCCCCCCC(=O)O[C@@H]1[C@@H](C)[C@@]2(O)[C@@H](C=C(CO)C[C@]3(O)C(=O)C(C)=C[C@@H]23)[C@@H]2C(C)(C)[C@]12OC(C)=O [TPA, 12-O-tetradecanoylphorbol-13-acetate, reference compound]",Induction of shedding of AP-tag AR,AP-tag AR [2]; 30 min,less effective
same,Induction of shedding of AP-tag TGF-α,AP-tag TGF-α [3]; 30 min,induced the shedding
same,Induction of shedding of AP-tag HB-EGF,AP-tag HB-EGF [4]; 30 min,induced the shedding
"COc1ccc(S(=O)(=O)N2Cc3cc(O)c(O)cc3CC2C(=O)NO)cc1 (centres unmarked) [OSU9-6, [6,7-dihydroxy-3-(N-hydroxycarbamoyl)-2-(4-methoxybenzenesulfonyl)-1,2,3,4-tetrahydroisoquinoline]]",Percent inhibition at 1 μM TGF-α,AP-tag TGF-α [3]; 30 min,5%
same,Block of migration relative to the control,Human keratinocytes [5],~70%
"CNC(=O)[C@H](Cc1cccc2ccccc12)NC(=O)[C@@H](CC(=O)NO)CC(C)C [OSU7-6, [4-(N-hydroxyamino)-2R-isobutylsuccinyl]-L-3-(1-naphthyl)-alanine-N-methylamide]",Percent inhibition at 1 μM TGF-α,AP-tag TGF-α [3]; 30 min,5%
same,Block of migration relative to the control,Human keratinocytes [5],~70%
same,IC50,MMP-9,0.4 nM
same,IC50,MMP-3,2 nM
same,IC50,MMP-1; read-out: IC50 MMP-1,0.35 nM
"COc1cc2ncnc(Nc3cccc(Cl)c3)c2cc1OC [AG1478, reference compound]",Keratinocyte migration into wound area,Human keratinocytes [5],suppressed
same,"Proliferation, % of the control","Human keratinocytes [6]; antibody No. 425 10 μg/ml, AG1478 30 nM",10–15 % of the control
"CNC(=O)[C@H](Cc1cccc2c1CCCC2)NC(=O)[C@H](CC(C)C)[C@H](C)C(=O)NO [OSU8-1, [4-(N-hydroxyamino)-2R-isobutyl-3S-methylsuccinyl]-L-3-(5,6,7,8-tetra-hydro-1-naphthyl)alanine-N-methylamide]",Effect on wound-induced AP-tag TGF-α shedding,AP-tag TGF-α [7],no effect
same,Percent inhibition at 1 μM AR,"AP-tag AR [2]; 1 μM inhibitor, 30 min, CHO transfectants",70%
same,Block of shedding of AP-tag AR,"AP-tag AR [2]; 1 μM, Fig. 2 a",markedly blocked
same,Block of TPA-inducible shedding of AP-tag AR,"AP-tag AR [2]; 10 μM, Fig. 2 a",significantly blocked
same,Juxtacrine growth activity of keratinocytes,keratinocytes [8],slightly upregulated
same,"TPA-inducible shedding of wild-type HB-EGF, TGF-α, and AR",[9],abrogation
same,EGFR activation after wounding,EGFR; 1 μM,abrogated completely
same,Inhibition of wound-induced shedding of AP-tag AR,AP-tag AR [10],effective at inhibiting
same,Block of shedding of AP-tag TGF-α,"AP-tag TGF-α [3]; 1 μM, Fig. 2 a",partially blocked
same,Block of TPA-inducible shedding of AP-tag TGF-α,"AP-tag TGF-α [3]; 10 μM, Fig. 2 a",significantly blocked
same,Block of shedding of AP-tag HB-EGF,"AP-tag HB-EGF [4]; 1 μM, Fig. 2 a",markedly blocked
same,Block of TPA-inducible shedding of AP-tag HB-EGF,"AP-tag HB-EGF [4]; 10 μM, Fig. 2 a",significantly blocked
same,Keratinocyte migration into wound area,Human keratinocytes [5],significantly suppressed
same,Release of EGFR ligands after wounding,EGFR ligands,abrogated completely
same,IC50,MMP-9,0.3 nM
same,Inhibition of cell growth,"Human keratinocytes [6]; 1 μM, Fig. 7 b",~50%
same,IC50,MMP-3,2.9 nM
same,IC50,MMP-1; read-out: IC50 MMP-1,0.3 nM
same,IC50,"MMP-1; read-out: IC50s for all three MMPs, range across MMP-1, MMP-3 and MMP-9",0.3 to 2.9 nM
same,Fold less potent at promoting migration: conditioned medium collected in the presence of OSU8-1,"keratinocytes [11]; 48-h conditioned medium of wounded keratinocytes, 1 μM OSU8-1, Fig. 7 d",~30 fold
same,Effect on migration of keratinocytes induced by conditioned medium,"keratinocytes [11]; various concentrations of OSU8-1 added to the conditioned medium, Fig. 7 e",no effect
same,Inhibition of wound-induced shedding of AP-tag HB-EGF,AP-tag HB-EGF [12],effective at inhibiting
"HB-EGF: human recombinant heparin-binding EGF-like growth factor, soluble form (protein, UniProt Q99075 63-148, looked up) Heparin-binding EGF-like …: DLQEADLDLLRVTLSSKPQALATPNKEEHGKRKKKGKGLGKKRDPCLRKYKDFCIHGECKYVKELRAPSCICHPGYHGERCHGLSL",Keratinocyte migration and regeneration of the epidermis,BALB/c mice,completely restored
same,Concentration of maximal stimulation of keratinocyte migration,"keratinocytes [11]; recombinant HB-EGF, Boyden chamber, Fig. 7 c",10 ng/mL
